ChEMBL document CHEMBL3351550, “Synthesis and antiangiogenic activity of 6-amido-2,4,5-trimethylpyridin-3-ols” (2014)

Assays:
Chorioallantoic membrane [1] = experiment: Antiangiogenic activity in chicken chorioallantoic membrane assessed as inhibition of VEGF-induced blood vessel formation at 0.01 nmol/CAM treated 30 mins after VEGF addition measured after 3 days relative to control; type: functional, cell membranes; conditions: Gallus gallus
Method in brief: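 Chick embryo CAM; angiogenesis induced with VEGF (20 ng/CAM) before compound. Compound stock diluted in PBS to 1.0 μM, 10 μL applied to a disk on the CAM, giving 0.01 nmol/CAM. Read-out is the number of new blood vessel branch points in the area under the disk, compared against VEGF-treated CAMs.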

Chorioallantoic membrane [2] = experiment: Antiangiogenic activity in chicken chorioallantoic membrane assessed as inhibition of VEGF-induced blood vessel formation treated 30 mins after VEGF addition measured after 3 days; type: functional, cell membranes; conditions: Gallus gallus
Method in brief: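 VEGF (20 ng/CAM)-induced angiogenesis on chick embryo CAM, with compound applied afterwards on a disk. New vessel branch points under the disk were counted at several doses, mean ± SEM, n at least six. ID50 taken from dose-response curves.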

A549 [3] = experiment: Antitumor activity in human A549 cells inoculated with chicken chorioallantoic membrane assessed as inhibition of tumor weight at 0.01 pmol/CAM after 5 days; type: functional
Method in brief: (§1)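 A549 cells (2×10^6 cells/CAM) in Matrigel inoculated onto chick CAM and treated once with compound at implantation. The tumor mass grown on the CAM was excised and weighed, and inhibition is relative to untreated controls, means ± S.E.M., at least six embryos.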

A549 [4] = experiment: Antitumor activity in human A549 cells inoculated with chicken chorioallantoic membrane assessed as inhibition of tumor weight at 0.1 pmol/CAM after 5 days; type: functional; method in brief: as §1
A549 [5] = experiment: Antitumor activity in human A549 cells inoculated with chicken chorioallantoic membrane assessed as inhibition of tumor weight at 1 pmol/CAM after 5 days; type: functional; method in brief: as §1
A549 [6] = experiment: Antitumor activity in human A549 cells inoculated with chicken chorioallantoic membrane assessed as inhibition of tumor weight at 0.001 pmol/CAM after 5 days; type: functional; method in brief: as §1
Chorioallantoic membrane [7] = experiment: Antiangiogenic activity in human A549 cells inoculated with chicken chorioallantoic membrane assessed as inhibition of blood vessel branch points around tumor at 0.01 pmol/CAM after 5 days; type: functional, Gallus gallus
Method in brief: (§2)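 A549 human lung cancer cells (2×10^6 cells/CAM) in Matrigel implanted on top of the CAM, with compound given once at implantation. New vessel branch points around the tumor were counted as for the VEGF CAM assay. Inhibition is relative to untreated CAMs, mean ± S.E.M. of at least six embryos.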

Chorioallantoic membrane [8] = experiment: Antiangiogenic activity in human A549 cells inoculated with chicken chorioallantoic membrane assessed as inhibition of blood vessel branch points around tumor at 0.1 pmol/CAM after 5 days; type: functional, Gallus gallus; method in brief: as §2
Chorioallantoic membrane [9] = experiment: Antiangiogenic activity in human A549 cells inoculated with chicken chorioallantoic membrane assessed as inhibition of blood vessel branch points around tumor at 1 pmol/CAM after 5 days; type: functional, Gallus gallus; method in brief: as §2

## Cc1nc(NC(=O)C(C)(C)C)c(C)c(C)c1O
Chorioallantoic membrane [1]
  inhibition: 73.2%

## Cc1nc(NC(=O)c2cccc3ccccc23)c(C)c(C)c1O
Chorioallantoic membrane [1]
  inhibition: 75.8%

## Cc1nc(NC(=O)c2ccc(F)cc2)c(C)c(C)c1O
Chorioallantoic membrane [1]
  inhibition: 75.3%

## Cc1nc(NC(=O)CCc2ccccc2)c(C)c(C)c1O
Chorioallantoic membrane [1]
  inhibition: 74.2%

## Cc1nc(NC(=O)C(C)C)c(C)c(C)c1O
Chorioallantoic membrane [1]
  inhibition: 53.2%

## CC(=O)Nc1nc(C)c(O)c(C)c1C
Chorioallantoic membrane [1]
  inhibition: 84.8%
Chorioallantoic membrane [2]
  ID50: 8.7 fmol
A549 [3]
  inhibition (INH): 34.2%
A549 [4]
  inhibition (INH): 37.9%
A549 [5]
  inhibition (INH): 47.7%
A549 [6]
  inhibition (INH): 20.3%

## Cc1nc(NC(=O)c2cccs2)c(C)c(C)c1O
Chorioallantoic membrane [1]
  inhibition: 74.8%

## CCCCCCCCCCCC(=O)Nc1nc(C)c(O)c(C)c1C
Chorioallantoic membrane [1]
  inhibition: 57.4%
Chorioallantoic membrane [2]
  ID50: 14.9 fmol
A549 [3]
  inhibition (INH): 26%
A549 [4]
  inhibition (INH): 31.3%
A549 [5]
  inhibition (INH): 38.2%
A549 [6]
  inhibition (INH): 21.7%

## Cc1nc(NC(=O)CC(C)C)c(C)c(C)c1O
Chorioallantoic membrane [1]
  inhibition: 75.6%

## Cc1nc(NC(=O)CCCCl)c(C)c(C)c1O
Chorioallantoic membrane [1]
  inhibition: 70.2%

## COc1ccc(C(=O)Nc2nc(C)c(O)c(C)c2C)cc1
Chorioallantoic membrane [1]
  inhibition: 69.7%

## CC(=O)Nc1ccc(O)cc1
Chorioallantoic membrane [1]
  inhibition: 77.9%
Chorioallantoic membrane [2]
  ID50: 397 fmol

## CCCCCCCCCCCCCCCC(=O)Nc1nc(C)c(O)c(C)c1C
Chorioallantoic membrane [1]
  inhibition: 59.9%

## CCCCCCCC(=O)Nc1nc(C)c(O)c(C)c1C
Chorioallantoic membrane [1]
  inhibition: 74.7%

## Cc1nc(NC(=O)c2ccc(C(C)(C)C)cc2)c(C)c(C)c1O
Chorioallantoic membrane [1]
  inhibition: 74.2%

## Cc1nc(NC(=O)c2ccc3c(c2)OCO3)c(C)c(C)c1O
Chorioallantoic membrane [1]
  inhibition: 64.8%

## Cc1nc(NC(=O)C2CCCC2)c(C)c(C)c1O
Chorioallantoic membrane [1]
  inhibition: 81.8%
Chorioallantoic membrane [2]
  ID50: 3.6 fmol
A549 [3]
  inhibition (INH): 24%
A549 [4]
  inhibition (INH): 45.1%
A549 [5]
  inhibition (INH): 62.7%
A549 [6]
  inhibition (INH): 13.2%

## CCN(CC)CCNC(=O)c1c(C)[nH]c(/C=C2\C(=O)Nc3ccc(F)cc32)c1C
Chorioallantoic membrane [1]
  inhibition: 88.8%
Chorioallantoic membrane [2]
  ID50: 380 fmol

## Cc1nc(NC(=O)Cc2ccccc2)c(C)c(C)c1O
Chorioallantoic membrane [1]
  inhibition: 69.6%

## Cc1nc(NC(=O)C2CCCCC2)c(C)c(C)c1O
Chorioallantoic membrane [1]
  inhibition: 76.3%

## Cc1nc(NC(=O)c2ccccc2)c(C)c(C)c1O
Chorioallantoic membrane [1]
  inhibition: 77.3%

## CN(C)c1ccc(/C=C2\C(=O)Nc3ccccc32)cc1
Chorioallantoic membrane [1]
  inhibition: 78%
Chorioallantoic membrane [2]
  ID50: 39.7 fmol
Chorioallantoic membrane [7]
  inhibition (INH): 20.8%
Chorioallantoic membrane [8]
  inhibition (INH): 25.1%
Chorioallantoic membrane [9]
  inhibition (INH): 36.2%
A549 [3]
  inhibition (INH): 16.2%
A549 [4]
  inhibition (INH): 23.4%
A549 [5]
  inhibition (INH): 26.8%
